# An excerpt weighted towards active compounds, which were near 2.3% of everything screened.
# HIF act – HIF pathway transcriptional activation | U2OS HRE-luciferase reporter, luminescence; normalized: DMSO 0%, desferrioxamine 100% | activation, % at 7.5 µM (by protocol) | 300,000 tested, 0.32% active | AID 1910;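 active = mean activation of at least 10% of the iron chelator positive control signal, with at least half of replicates also reaching 10%; inconclusive = mean and replicate majority disagree about reaching 10%; inactive = mean and most replicates under 10%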
# Bfl-1 A1 inh – inhibitors of the anti-apoptotic protein A1, read as caspase activation. MEF A1-2A-BIM cells, Caspase-Glo 3/7 luminescence, 3 h; percent of clofoctol response, vehicle zero. caspase activation, % (test concentration not listed). 330,000 tested, 0.066% active;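 active = over half of replicate activation scores above 10%, or exactly half above 10 with the replicate mean above 10; inconclusive = replicate mean below 10 yet half the replicates above 10; inactive = over half of replicates below 10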
# KLF5 inh – inhibitors of KLF5 expression; DLD-1 KLF5 promoter-luciferase reporter, luminescence; inhibition, % at 5 µM; 290,000 tested, 0.23% active; AID 1700;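 active = inhibition above a per-plate limit of that plate's mean compound inhibition plus 3 SD, cut at about 60% in these data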;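 also: higher means less KLF5 promoter-driven luciferase light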
# T cruzi repl – T. cruzi replication inhibition. T. cruzi beta-gal in NIH3T3, luminescence, 90 h. inhibition, % (test concentration not listed). 300,000 tested, 1.4% active;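 active = mean inhibition across valid replicates above about 55%, limit read from the data; inconclusive = mean below that limit but half or more replicates reach it; inactive = mean below it, under half of replicates reach it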;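 also: signal also drops with host cell toxicity which is not excluded here; higher percent means less beta-gal luminescence so fewer parasites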
#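 assay system = mouse NIH/3T3 fibroblasts infected with β-gal-expressing T. cruzi Tulahuen C4 | input = 5,000 NIH/3T3 host cells per well | buffer or medium = DMEM plus 2% FBS | timing = 3 h host attachment, then at least 90 h co-culture | measured by = GalScreen luminescence, 60 min | evaluation = luminescence reflecting intracellular parasite burden, expressed as percent inhibition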
# Beta cell apopt – beta cell apoptosis inhibition. INS-1E cytokine-induced death, ATP luminescence, 48 h; percent of positive-control rescue, neutral wells zero. protection from apoptosis, % (concentration not given with the values). 300,000 tested, 0.8% active;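 active = Every replicate reaches about 75%, or at least half do and their mean reaches it too, limit read from the data; inconclusive = At least half of replicates reach the limit but their mean does not; inactive = Under half of replicates reach the limit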;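 also: higher means more ATP so stronger rescue from cytokine killing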
# A number is an active result; n = inactive; u = inconclusive; x = not tested or not shown; ! = a repeat was not active.
SMILES,HIF act,Bfl-1 A1 inh,KLF5 inh,T cruzi repl,Beta cell apopt
CCNC(=S)N=Nc1c(O)n(Cc2ccc(Cl)cc2)c2ccccc12,n,n,n,n,n
COc1ccc(C(=O)Nc2cccc(S(=O)(=O)NC3=NCCC3)c2)cc1OC,x,n,x,x,n
Cc1ccc(N/C=C2/Sc3ccccc3NC2=O)cc1,n,n,n,58.9,n
CCCC(=O)Nc1ccc(C(=O)N/N=C/c2ccc([N+](=O)[O-])o2)cc1,n,n,n,n,x
Cc1cn([C@H](C(=O)NCCCCCCCCCCC(=O)N2CCN(C(=O)OC(C)(C)C)CC2)[C@@H](C)O)nn1,x,n,x,x,n
CN(C)c1cccc(C(=O)NNC(=O)CN2C(=O)C3CC=CCC3C2=O)c1 (centres undefined),x,n,x,x,n
Cn1cc(CN2CCCC(CNC(=O)c3ccc4c(c3)OCO4)C2)c2ccccc21 (centres undefined),n,n,n,66,x
CC(C)N(Cc1nc(-c2ccccc2)no1)C(=O)CN(C)S(=O)(=O)c1ccc(Br)cc1,n,n,n,n,n
CCn1c(=O)c([N+](=O)[O-])c(Cl)c2ccccc21,n,u,n,71,77
COCCCNCCCOc1ccc(C(C)(C)c2ccccc2)cc1,n,n,n,58,n
CCNC(=S)N1CCN(c2ccc([N+](=O)[O-])cc2)CC1,n,n,n,n,x
COc1ccc(-c2cc(C#N)nc(N3CCNCC3)n2)cc1,n,u,n,57,n
O=C1Nc2ccccc2S/C1=C/NCc1ccccc1Cl,n,n,n,n,n
CC(C)CCNC(=O)C(c1ccc(O)cc1)N(Cc1cccs1)C(=O)C1COc2ccccc2O1 (centres undefined),n,n,n,64,x
O=C(COc1ccc(-c2nnco2)cc1)N1CCOCC1,x,n,x,x,n
O=C(CCCl)N1CCN(c2nc(-c3ccccc3)cs2)CC1,n,n,n,n,x
Cc1ccccc1OCC(O)CN1CCN(CCN2C(=O)c3cccc4cccc(c34)C2=O)CC1 (centres undefined),n,n,n,56.2,n
Cc1ccc(Sc2cc(NCCCO)c([N+](=O)[O-])c3nonc23)cc1,n,n,n,55.6,n
O=C(COc1ccccc1)OCc1cc(-c2ccco2)on1,x,n,x,x,n
CCc1ccc(C(=O)OCC(=O)N(CCOC)c2c(N)n(Cc3ccccc3)c(=O)[nH]c2=O)cc1,n,n,x,n,n
CCc1nc2sc3ccccc3c(=O)c2c(=O)n1CCOC,n,n,n,n,n
COc1ccc(F)cc1CSc1nnnn1-c1ccc(O)cc1,477,n,n,n,x
CCOc1ccccc1CN1CCN(Cc2ccc(C)o2)CC1CCO (centres undefined),n,n,n,n,n
Cc1cc(C(=O)NCc2cc(F)cc3c2OCOC3)nn1C,n,n,n,n,x
O=C(c1cccs1)c1no[n+]([O-])c1C(=O)c1cccs1,n,n,n,62,n
SMILES,HIF act,Bfl-1 A1 inh,KLF5 inh,T cruzi repl,Beta cell apopt
O=S1(=O)CCOC[C@H](Cc2ccccc2)N1Cc1ccc(Cl)cc1,n,n,x,n,n
COc1ccc(NC(=S)N2CCN(C(=O)c3ccccc3)CC2)cc1,57.7,n,n,n,n
O=S(=O)(Cc1ccccc1)NCC1CCCN(Cc2ccc(F)c(F)c2)C1 (centres undefined),n,n,n,61,n
Cc1ccc(C2(C)NC(=O)N(CC(=O)NNC(=O)c3ccccc3)C2=O)cc1 (centres undefined),x,n,x,x,n
Cc1cc(OC(=O)c2cc(Cl)ccc2Cl)c([N+](=O)[O-])c(=O)[nH]1,n,n,n,n,n
CCOC(=O)C1=C(C)Nc2ccccc2N/C1=N\S(=O)(=O)c1cc(C(=O)O)ccc1Cl,x,n,x,x,n
COc1cc(CNCCSc2nnnn2C)cc(Br)c1OCc1ccccc1F,n,n,n,n,n
c1ccc(CN2CCC(Nc3ncnc4sccc34)CC2)cc1,n,n,n,n,n
O=C(N/N=C/c1ccc([N+](=O)[O-])o1)C(O)c1ccccc1 (centres undefined),n,n,n,76,x
CCCCNC(=O)/C(=C\c1ccc([N+](=O)[O-])o1)NC(=O)c1ccccc1,n,n,n,63.3,n
CC1CCCC(N2CCN(S(=O)(=O)c3ccccc3)CC2)C1 (centres undefined),n,n,n,n,n
COc1ccc(-c2c(C)nn3c(NC4CCCC4)cc(C)nc23)cc1OC,n,n,n,n,n
COc1cc2c(cc1OC)C(Cc1ccc(O)c(Oc3ccc(C[C@H]4c5cc(OC)c(OC)cc5CCN4C)cc3)c1)N(C)CC2 (some centres undefined),x,n,x,x,n
Oc1c(N=Nc2ccccn2)ccc2ccccc12,34,n,n,73,96
Cc1ccc(S(=O)(=O)c2c(N)n(/N=C/c3ccco3)c3nc4ccccc4nc23)cc1,n,n,n,78,n
Brc1ccc2[nH]c3c(N4CCc5ccccc5C4)ncnc3c2c1,n,n,n,n,n
CCOc1cc(N2CCOCC2)c(OCC)cc1NC(=O)CN1C(=O)N(C)C2(CCCCC2)C1=O,x,n,x,x,n
CC12CN3CC(C)(CN(C1)C3c1ccc([N+](=O)[O-])o1)C2=O (centres undefined),n,n,n,79.7,n
Cc1ccc(S(=O)(=O)N2CCN(C(=O)CN3C(=O)c4ccc([N+](=O)[O-])cc4C3=O)CC2)cc1C,x,n,x,x,n
O=S(=O)(NCC(c1cccnc1)N1CCN(c2ccc(F)cc2)CC1)c1ccccc1 (centres undefined),x,n,n,59,n
O=[N+]([O-])c1ccc(NC(=S)NCCc2ccc(F)cc2)cc1,n,n,n,n,76
COC(=O)CNC(=O)c1cc(-c2ccncc2)nc2ccc(C)cc12,n,n,n,n,n
S=C(NCc1ccc(Cl)cc1)NC1CCN(Cc2ccccc2)CC1,n,n,n,60,n
Cc1cc(N2CCN(C)CC2)ccc1NC(=O)c1cccc(S(=O)(=O)N2CCc3ccccc3C2)c1,n,n,n,75,n
O=C(Cc1cccs1)N1CCN(S(=O)(=O)c2ccc(Cl)c(C(F)(F)F)c2)CC1,x,n,x,x,n
SMILES,HIF act,Bfl-1 A1 inh,KLF5 inh,T cruzi repl,Beta cell apopt
COc1ccccc1NC(=O)CNC(=O)c1ccc(Br)o1,n,n,n,n,n
Cc1cc(C(=O)NC2CCCc3c2cnn3-c2ccc(C)c(C)c2)nc(C)n1 (centres undefined),n,n,n,n,n
O=C(c1ccc2c(c1)C(=O)N(CCCO)C2=O)c1ccc2c(c1)C(=O)N(CCCO)C2=O,x,n,n,x,n
O=c1c(Cl)c(Cl)cnn1Cc1nnc(-c2ccc(Cl)cc2)o1,n,x,n,59.8,x
CC(Oc1ccc(Br)cc1)C(=O)Nc1ccc(S(=O)(=O)N(C)C2CCN(C)CC2)cc1 (centres undefined),n,n,x,56,n
COc1cccc2[nH]c3c(N4CC(C)CC(C)C4)ncnc3c12 (centres undefined),n,x,n,57,x
COc1ccc(N(C(=O)c2cnccn2)C(C(=O)NC2CCCCC2)c2ccc(Cl)cc2)cc1 (centres undefined),n,n,n,n,n
